# Only a selection was taken, and hits are over-represented in it overall.
# T cruzi HTS = inhibitors of intracellular Trypanosoma cruzi, primary screen, cell-based, plate reader, single point, set 2; intracellular Trypanosoma cruzi in host cells; 4.9% of 22,000 active; activity score (inhibition), % at 5.01 µM; AID 651903, 2012; in the data active = activity score above about 55%; inconclusive = no clear call, values can overlap the other calls;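 also: parasites and compound incubated about four days before reading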
# INS-1E ATP HTS = protection of INS-1E cells from cytokine death, primary screen, ATP luminescence, single point. INS-1E cytokine-induced death, 48 h; normalised: neutral wells 0, positive control 100. 0.1% of 20,000 active. protection from cytokine-induced ATP loss, % at 10 µM;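 active = mean replicate protection from cytokine-induced ATP loss at least 50% and at least 75% of replicates each reaching 50%; inconclusive = meets only one of the two criteria, mean or replicate share; inactive = fails both the mean and replicate share criteria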
#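 Test system: INS-1E rat cells | Quantity: 8000 cells per well | Medium: Phenol-red-free RPMI with 5% fetal bovine serum | Reagent: Cytokine cocktail of IFN-γ, TNF-α and IL-1β | Doses: One compound concentration, pin transfer | Timing: 48 h co-treatment, 10 min post-lysis read | Technique: Luminescent ATP assay (CellTiter-Glo)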
# A1 apoptosis 2 = A1 inhibitors via caspase activation, primary screen, cell-based, luminescence, HTS, two replicates; MEF A1-2A-BIM cells, caspase-Glo luminescence, 3 h; percent of clofoctol response, DMSO zero; caspase activation, % (concentration not given with the values); 24,000 tested, under 10 active; in the data active = caspase activation above about 5.9%; inconclusive = no clear call, values can overlap the other calls; inactive = below about 2.2%
#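 Material: mouse embryonic fibroblasts co-expressing A1 and BIM (A1-2A-BIM), primed for A1 dependence / Quantity: 2500 cells/well / Buffer or medium: RPMI-1640 growth medium with 10% FBS / Doses: 50 nL compound per well, pinned / Schedule: 3 h compound exposure at 37 °C / Signal: Caspase-Glo luminescence (DEVD substrate) / Measure: Caspase-3/7 activation, seen as rise in luminescence signal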
# Hits are given with their value; 0 = inactive; ? = inconclusive; - = no result shown.
SMILES,T cruzi HTS,INS-1E ATP HTS,A1 apoptosis 2
C[C@H](CO)N1C[C@H](C)[C@H](CN(C)Cc2ccc(C(=O)Nc3ccccc3N)cc2)Oc2ccc(NS(=O)(=O)c3ccc(F)cc3)cc2C1=O,63,0,0
Cc1ccc(S(=O)(=O)N(C)C[C@H]2Oc3c(NC(=O)c4nc5ccccc5s4)cccc3C(=O)N([C@@H](C)CO)C[C@H]2C)cc1,0,0,0
C[C@H](CO)N1C[C@H](C)[C@H](CN(C)Cc2ccc(-c3ccccc3)cc2)Oc2c(NC(=O)NC3CCCCC3)cccc2C1=O,69,0,0
O=C(N/N=C/c1ccc(OCCO)cc1)c1ccccn1,0,0,0
Cc1[nH]cnc1/C=N/NC(=O)c1ccccc1O,0,0,0
CCO[C@H]1OC(C(=O)NC2CC2)=C[C@@H](C(C)(C)C)[C@@H]1CCCO,-,-,0
C[C@@H]1CN([C@@H](C)CO)C(=O)c2cc(NC(=O)Nc3ccc(C(F)(F)F)cc3)ccc2O[C@H]1CN(C)CC1CCCCC1,0,0,0
O=C(NO)c1ccc(C(=O)N/N=C/c2cc(O)ccc2[N+](=O)[O-])cc1,0,0,0
C[C@H]1CN([C@@H](C)CO)C(=O)c2cccc(NC(=O)c3ccncc3)c2O[C@H]1CN(C)C(=O)Nc1ccc(C(F)(F)F)cc1,86,0,0
C[C@@H]1CN([C@@H](C)CO)C(=O)CCCn2nncc2CO[C@H]1CN(C)S(=O)(=O)c1ccc(-c2ccccc2)cc1,0,0,0
C[C@H]1CN([C@@H](C)CO)C(=O)Cc2cc(NS(=O)(=O)c3ccc(Cl)cc3)ccc2O[C@H]1CN(C)Cc1ccc(Oc2ccccc2)cc1,0,0,0
Cc1noc(C)c1S(=O)(=O)N(C)C[C@@H]1OCCCC[C@H](C)Oc2ccc(NC(=O)Nc3ccc(C(F)(F)F)cc3)cc2C(=O)N([C@H](C)CO)C[C@H]1C,-,-,0
C[C@H](CO)N1C[C@H](C)[C@H](CN(C)S(=O)(=O)c2ccc(F)cc2)Oc2c(NC(=O)CCCCCC(=O)Nc3ccccc3N)cccc2C1=O,63,0,-
C[C@H](CO)N1C[C@H](C)[C@H](CN(C)C(=O)Nc2ccc(F)cc2)Oc2ncc(-c3cccc(C(F)(F)F)c3)cc2C1=O,0,-,0
C[C@@H]1CN([C@@H](C)CO)C(=O)c2cccc(NC(=O)c3nc4ccccc4s3)c2O[C@H]1CN(C)Cc1ccc2c(c1)OCO2,61.2,0,0
COc1ccc(S(=O)(=O)N(C)C[C@H]2Oc3ccc(NS(=O)(=O)c4ccc(C)cc4)cc3CC(=O)N([C@H](C)CO)C[C@H]2C)cc1,64.4,0,0
C[C@H]1CN([C@@H](C)CO)C(=O)Cc2cc(NC(=O)Nc3cccc4ccccc34)ccc2O[C@H]1CN(C)CC1CCCCC1,61.8,0,-
C[C@H](CO)N1C[C@H](C)[C@@H](CN(C)C(=O)Nc2ccc(C(F)(F)F)cc2)Oc2c(NC(=O)c3ccncc3)cccc2C1=O,0,0,0
O=C(O)CCCCCC(=O)N/N=C/c1ccc(F)cc1,0,0,0
C[C@@H]1CN([C@H](C)CO)C(=O)c2cccc(NS(=O)(=O)c3ccc(F)cc3)c2O[C@@H]1CN(C)Cc1ccc(C(=O)Nc2ccccc2N)cc1,60,0,0
C[C@H]1CN([C@@H](C)CO)C(=O)c2cccc(NC(=O)c3nc4ccccc4s3)c2O[C@@H]1CN(C)Cc1ccccc1,0,0,-
Cc1noc(C)c1S(=O)(=O)N(C)C[C@H]1OCCCC[C@@H](C)Oc2ccc(NC(=O)Nc3ccc(C(F)(F)F)cc3)cc2C(=O)N([C@H](C)CO)C[C@@H]1C,70,0,0
C[C@H](CO)N1C[C@H](C)[C@H](CN(C)Cc2ccc(C(=O)Nc3ccccc3N)cc2)Oc2ccc(NC(=O)Cc3cn(C)c4ccccc34)cc2CC1=O,0,0,-
C[C@@H]1CCCCO[C@H](CN(C)C(=O)Nc2ccc(C(F)(F)F)cc2)[C@@H](C)CN([C@H](C)CO)C(=O)c2cc(NS(=O)(=O)c3ccc(Cl)cc3)ccc2O1,65.5,0,0
Cc1cc(C(=O)Nc2cccc3c2O[C@H](CN(C)Cc2ccc(-c4ccccc4)cc2)[C@H](C)CN([C@@H](C)CO)C3=O)n(C)n1,0,0,0
C[C@H]1CN([C@@H](C)CO)C(=O)Cc2cc(NC(=O)Nc3ccc(C(F)(F)F)cc3)ccc2O[C@H]1CN(C)Cc1ccc(C(=O)Nc2ccccc2N)cc1,86.9,0,0
COC(=O)CCCCCCC(=O)N/N=C/c1c(O)ccc2ccccc12,0,0,0
COC(=O)CCCCCCC(=O)N/N=C/[C@H](O)[C@@H](O)[C@H](O)CO,0,0,0
